In ChEMBL document CHEMBL1154899, “Synthesis and biological evaluation of caffeic acid 3,4-dihydroxyphenethyl ester” (J Nat Prod, 2010):
≈ marks a conversion by molar mass, not a printed value.

Experiments:
Type in all cases: functional
CAKI-1 [1] = test: Antiproliferative activity against human Caki1 cells assessed as cell growth at 5 uM by SRB assay; details: read-out: Activity
NCI-H226 = test: Antiproliferative activity against human NCI-H226 cells assessed as cell growth at 0.5 uM by SRB assay; details: read-out: Activity
HCT-116 [2] = test: Antiproliferative activity against human HCT116 cells assessed as cell growth at 5 uM by SRB assay; details: read-out: Activity
EKVX = test: Antiproliferative activity against human EKVX cells by SRB assay
A498 = test: Antiproliferative activity against human A498 cells assessed as cell growth at 0.5 uM by SRB assay; details: read-out: Activity
HCC 2998 = test: Antiproliferative activity against human HCC2998 cells assessed as cell growth at […] by SRB assay; details: read-out: Activity
RXF 393 [3] = test: Antiproliferative activity against human RXF393 cells assessed as cell growth at 50 uM by SRB assay; details: read-out: Activity
NCI-H460 = test: Antiproliferative activity against human NCI-H460 cells by SRB assay
NCI-H322M = test: Antiproliferative activity against human NCI-H322M cells assessed as cell growth at 500 uM by SRB assay; details: read-out: Activity
ACHN = test: Antiproliferative activity against human ACHN cells assessed as cell growth at 5 uM by SRB assay; details: read-out: Activity
UACC-257 = test: Antiproliferative activity against human UACC257 cells assessed as cell growth at 50 uM by SRB assay; details: read-out: Activity
T47D = test: Antiproliferative activity against human T47D cells by SRB assay
RXF 393 [4] = test: Antiproliferative activity against human RXF393 cells assessed as cell growth at 5 uM by SRB assay; details: read-out: Activity
SF-539 = test: Antiproliferative activity against human SF539 cells assessed as cell growth at 0.5 uM by SRB assay; details: read-out: Activity
Malme-3M = test: Antiproliferative activity against human MALME-3M cells assessed as cell growth at 5 uM by SRB assay; details: read-out: Activity
UO-31 = test: Antiproliferative activity against human UO31 cells by SRB assay
SW-620 = test: Antiproliferative activity against human SW620 cells by SRB assay
OVCAR-8 [5] = test: Antiproliferative activity against human OVCAR8 cells assessed as cell growth at 5 uM by SRB assay; details: read-out: Activity
U-251 [6] = test: Antiproliferative activity against human U251 cells assessed as cell growth at 5 uM by SRB assay; details: read-out: Activity
OVCAR-4 = test: Antiproliferative activity against human OVCAR4 cells assessed as cell growth at 5 uM by SRB assay; details: read-out: Activity
TK-10 = test: Antiproliferative activity against human TK10 cells by SRB assay
SK-MEL-5 [7] = test: Antiproliferative activity against human SK-MEL-5 cells by SRB assay
[8] = tested on: Radical scavenging activity; test: Antioxidant activity assessed as DPPH radical scavenging activity after 20 mins
How it was run: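 Test solution at several concentrations (100 µL) mixed with 900 µL of 0.04 mg/mL DPPH in methanol, held 20 min at room temperature, absorbance read at 517 nm. Inhibition % = [(Ac − As)/Ac] × 100, with a blank holding 100 µL methanol in place of sample. Inhibition plotted against concentration; EC50 (mean ± SD) from linear regression of three determinations.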

786-0 [9] = test: Antiproliferative activity against human 786-0 cells assessed as cell growth at 5 uM by SRB assay; details: read-out: Activity
HCT-116 [10] = test: Antiproliferative activity against human HCT116 cells assessed as cell growth at 0.5 uM by SRB assay; details: read-out: Activity
UACC-62 = test: Antiproliferative activity against human UACC62 cells assessed as cell growth at 5 uM by SRB assay; details: read-out: Activity
OVCAR-8 [11] = test: Antiproliferative activity against human OVCAR8 cells assessed as cell growth at 0.5 uM by SRB assay; details: read-out: Activity
HT-29 = test: Antiproliferative activity against human HT-29 cells assessed as cell growth at 0.5 uM by SRB assay; details: read-out: Activity
MCF7 = test: Antiproliferative activity against human MCF7 cells assessed as cell growth at 500 uM by SRB assay; details: read-out: Activity
NCI-H522 = test: Antiproliferative activity against human NCI-H522 cells by SRB assay
786-0 [12] = test: Antiproliferative activity against human 786-0 cells assessed as cell growth at 500 uM by SRB assay; details: read-out: Activity
MDA-MB-435 = test: Antiproliferative activity against human MDA-MB-435 cells assessed as cell growth at 5 uM by SRB assay; details: read-out: Activity
SK-MEL-5 [13] = test: Antiproliferative activity against human SK-MEL-5 cells assessed as cell growth at 5 uM by SRB assay; details: read-out: Activity
MDA-MB-231 = test: Antiproliferative activity against human MDA-MB-231 cells assessed as cell growth at 0.5 uM by SRB assay; details: read-out: Activity
CAKI-1 [14] = test: Antiproliferative activity against human Caki1 cells by SRB assay
U-251 [15] = test: Antiproliferative activity against human U251 cells by SRB assay
NCI-H23 = test: Antiproliferative activity against human NCI-H23 cells assessed as cell growth at 50 uM by SRB assay; details: read-out: Activity
[16] = read-out: LC50 (the source's name)
[17] = read-out: pLC50 (the source's name) (converted)

O=C(/C=C/c1ccc(O)c(O)c1)OCCc1ccc(O)c(O)c1
growth at 5 µM (CAKI-1 [1]): 83%
growth at 0.5 µM (NCI-H226): 97%
growth at 5 µM (HCT-116 [2]): 97%
GI50 (EKVX; read-out: GI50): 14.9 µM
CC50 (EKVX; [16]): > 50 µM
TGI (EKVX; read-out: TGI): > 50 µM
GI50 (EKVX; read-out: pGI50 (converted)): 14.8 µM
CC50 (EKVX; [17]): > 50.1 µM
TGI (EKVX; read-out: pTGI): > 50.1 µM
growth at 0.5 µM (A498): 94%
growth (HCC 2998): 18%
growth at 50 µM (RXF 393 [3]): 135%
GI50 (NCI-H460): 14.8 µM
CC50 (NCI-H460; [16]): > 50 µM
TGI (NCI-H460; read-out: TGI): > 50 µM
CC50 (NCI-H460; [17]): > 50.1 µM
TGI (NCI-H460; read-out: pTGI): > 50.1 µM
growth at 500 µM (NCI-H322M): 86%
growth at 5 µM (ACHN): 95%
growth at 50 µM (UACC-257): 92%
GI50 (T47D; read-out: GI50): 11.3 µM
CC50 (T47D; [16]): > 50 µM
TGI (T47D; read-out: TGI): > 50 µM
GI50 (T47D; read-out: pGI50 (converted)): 11.2 µM
CC50 (T47D; [17]): > 50.1 µM
TGI (T47D; read-out: pTGI): > 50.1 µM
growth at 5 µM (RXF 393 [4]): 84%
growth at 0.5 µM (SF-539): 90%
growth at 5 µM (Malme-3M): 98%
GI50 (UO-31; read-out: GI50): 1.75 µM
CC50 (UO-31; [16]): > 50 µM
TGI (UO-31; read-out: TGI): 21.1 µM
GI50 (UO-31; read-out: pGI50 (converted)): 1.66 µM
CC50 (UO-31; [17]): > 50.1 µM
TGI (UO-31; read-out: pTGI (converted)): 20.9 µM
GI50 (SW-620; read-out: GI50): 10.2 µM
CC50 (SW-620; [16]): > 50 µM
TGI (SW-620; read-out: TGI): > 50 µM
GI50 (SW-620; read-out: pGI50 (converted)): 10.2 µM
CC50 (SW-620; [17]): > 50.1 µM
TGI (SW-620; read-out: pTGI): > 50.1 µM
growth at 5 µM (OVCAR-8 [5]): 79%
growth at 5 µM (U-251 [6]): 97%
growth at 5 µM (OVCAR-4): 95%
GI50 (TK-10; read-out: GI50): 28.1 µM
CC50 (TK-10; [16]): > 50 µM
TGI (TK-10; read-out: TGI): > 50 µM
GI50 (TK-10; read-out: pGI50 (converted)): 28.2 µM
CC50 (TK-10; [17]): > 50.1 µM
TGI (TK-10; read-out: pTGI): > 50.1 µM
GI50 (SK-MEL-5 [7]; read-out: GI50): 8.12 µM
CC50 (SK-MEL-5 [7]; [16]): > 50 µM
TGI (SK-MEL-5 [7]; read-out: TGI): 47.7 µM
GI50 (SK-MEL-5 [7]; read-out: pGI50 (converted)): 8.13 µM
CC50 (SK-MEL-5 [7]; [17]): > 50.1 µM
TGI (SK-MEL-5 [7]; read-out: pTGI (converted)): 47.9 µM
EC50 [8]: 4.7 µg/mL (≈ 14.9 µM)
growth at 5 µM (786-0 [9]): 98%
growth at 0.5 µM (HCT-116 [10]): 100%
growth at 5 µM (UACC-62): 94%
growth at 0.5 µM (OVCAR-8 [11]): 78%
growth at 0.5 µM (HT-29): 104%
growth at 500 µM (MCF7): 45%
GI50 (NCI-H522; read-out: GI50): 1.26 µM
CC50 (NCI-H522; [16]): > 50 µM
TGI (NCI-H522; read-out: TGI): 8.61 µM
GI50 (NCI-H522; read-out: pGI50 (converted)): 1.26 µM
CC50 (NCI-H522; [17]): > 50.1 µM
TGI (NCI-H522; read-out: pTGI (converted)): 8.91 µM
growth at 500 µM (786-0 [12]): 81%
growth at 5 µM (MDA-MB-435): 92%
growth at 5 µM (SK-MEL-5 [13]): 97%
growth at 0.5 µM (MDA-MB-231): 113%
GI50 (CAKI-1 [14]; read-out: GI50): 10.6 µM
CC50 (CAKI-1 [14]; [16]): > 50 µM
TGI (CAKI-1 [14]; read-out: TGI): > 50 µM
GI50 (CAKI-1 [14]; read-out: pGI50 (converted)): 10.5 µM
CC50 (CAKI-1 [14]; [17]): > 50.1 µM
TGI (CAKI-1 [14]; read-out: pTGI): > 50.1 µM
GI50 (U-251 [15]; read-out: GI50): 8.86 µM
CC50 (U-251 [15]; [16]): > 50 µM
TGI (U-251 [15]; read-out: TGI): > 50 µM
GI50 (U-251 [15]; read-out: pGI50 (converted)): 8.71 µM
CC50 (U-251 [15]; [17]): > 50.1 µM
TGI (U-251 [15]; read-out: pTGI): > 50.1 µM
growth at 50 µM (NCI-H23): 89%
